Laboratory results: ChEMBL document CHEMBL5260844, “Optimization of PDE3A Modulators for SLFN12-Dependent Cancer Cell Killing” (ACS Med Chem Lett, 2019)
Values after ≈ are worked out from the molar mass of the structure shown. Where a name gives a salt, the structure may show the parent alone. Active and inactive are the calls of the source. The rule behind the calls is not given here.

Legend:
[1] = target: High affinity cGMP-specific 3',5'-cyclic phosphodiesterase 9A (Homo sapiens) (UniProt O76083); assay: Inhibition of PDE9A (unknown origin) by 3H-cAMP scintillation proximity assay
[2] = Selectivity ratio, ratio of IC50 for human PDE3A to EC50 for cytotoxicity against human HeLa cells
[3] = Toxicity in NMRI nude mouse assessed as tolerance at 50 mg/kg, po administered once daily for 44 days; assay type: organism-based; details: in vivo, 1056 h, time 44 day
In short: (§1)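 Female NMRI nude mice carrying subcutaneous SK-MEL-3 xenografts, given the compound orally at 10 or 20 mg/kg twice daily, or 50 mg/kg once daily. Tolerance judged by body weight loss (>10% critical) and toxicities.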

[4] = Toxicity in NMRI nude mouse assessed as tolerance at 20 mg/kg, po administered twice daily for 44 days; assay type: organism-based; details: in vivo, 1056 h, time 44 day; in short: as §1
[5] = target: High affinity cAMP-specific and IBMX-insensitive 3',5'-cyclic phosphodiesterase 8A (Homo sapiens) (UniProt O60658); assay: Inhibition of PDE8A (unknown origin) by 3H-cAMP scintillation proximity assay
SK-MEL3 [6] = assay: Antitumor activity against human SK-MEL3 cells xenografted in NMRI nude mouse assessed as tumor weight by measuring tumor to control ratio at 50 mg/kg, po administered once daily for 44 days; assay type: functional; details: time 44 day
In short: (§2)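 SK-MEL-3 melanoma cells inoculated subcutaneously into female NMRI nude mice. Oral dosing at 10 or 20 mg/kg twice daily, or 50 mg/kg once daily, with vehicle controls. Tumor area and tumor weight expressed relative to vehicle as T/C_rel.area and T/C_weight.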

SK-MEL3 [7] = assay: Antitumor activity against human SK-MEL3 cells xenografted in NMRI nude mouse assessed as tumor growth inhibition at 20 mg/kg, po administered twice daily for 44 days; assay type: functional, organism-based; details: time 44.0 day; in short: as §2
[8] = Solubility of the compound; assay type: physicochemical
HCT-116 = assay: Cytotoxicity against human HCT-116 cells assessed as cell growth inhibition upto 10 uM measured after 48 hrs by […] reagent based assay; assay type: functional
In short: (§3)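 Counterscreen viability assay in HCT116 colorectal cancer cells and IMR90 normal lung fibroblasts, run alongside DNMDP-sensitive lines.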

[9] = Selectivity ratio, ratio of IC50 for human PDE3B to EC50 for cytotoxicity against human HeLa cells
[10] = target: cGMP-specific 3',5'-cyclic phosphodiesterase (Homo sapiens) (UniProt O76074); assay: Inhibition of PDE5 (unknown origin) by 3H-cAMP scintillation proximity assay
Cytochrome P450 1A2 = Cytochrome P450 1A2 (Homo sapiens, UniProt P05177); assay: Inhibition of CYP1A2 (unknown origin); assay type: ADME
In short: (§4)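 CYP450 inhibition panel covering CYP1A2, 2C8, 2C9, 2D6 and 3A4, with compound tested at high concentrations.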

[11] = target: 3',5'-cyclic-AMP phosphodiesterase 4B (Homo sapiens) (UniProt Q07343); assay: Inhibition of PDE4B (unknown origin) by 3H-cAMP scintillation proximity assay
HeLa = assay: Cytotoxicity against human HeLa cells assessed as cell growth inhibition measured after 48 hrs by […] reagent based assay; assay type: functional
A549 = assay: Cytotoxicity against human A549 cells assessed as cell growth inhibition upto 10 uM measured after 3 days by […] reagent based assay; details: time 72.0 hrs
Homo sapiens = species: Homo sapiens; assay: Inhibition of PDE1 (unknown origin) by 3H-cAMP scintillation proximity assay
[12] = Efflux ratio of permeability in human Caco-2 cells; assay type: ADME, cell-based
In short: (§5)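 Caco2 monolayer permeability measured in the apical-to-basolateral and basolateral-to-apical directions, in nm/s. Efflux ratio calculated as B-A over A-B.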

Cytochrome P450 2D6 = Cytochrome P450 2D6 (Homo sapiens, UniProt P10635); assay: Inhibition of CYP2D6 (unknown origin); assay type: ADME; in short: as §4
Cytochrome P450 2C8 = Cytochrome P450 2C8 (Homo sapiens, UniProt P10632); assay: Inhibition of CYP2C8 (unknown origin); assay type: ADME; in short: as §4
Cytochrome P450 2C9 = Cytochrome P450 2C9 (Homo sapiens, UniProt P11712); assay: Inhibition of CYP2C9 (unknown origin); assay type: ADME; in short: as §4
[13] = Permeability across basolateral to apical side in human Caco-2 cells; assay type: ADME, cell-based; details: read-out: permeability; in short: as §5
SK-MEL3 [14] = assay: Cytotoxicity against human SK-MEL3 cells assessed as cell growth inhibition upto 10 uM measured after 48 hrs by […] reagent based assay; assay type: functional; details: SK-MEL3, 48 h
Cytochrome P450 3A4 = Cytochrome P450 3A4 (Homo sapiens, UniProt P08684); assay: Inhibition of CYP3A4 (unknown origin); assay type: ADME; in short: as §4
[15] = target: cGMP-inhibited 3',5'-cyclic phosphodiesterase 3A (Homo sapiens, UniProt Q14432); assay: Inhibition of human N-terminal His-GST-tagged recombinant PDE3A (669-end residues) using fluorescent labelled cAMP as substrate
[16] = Toxicity in NMRI nude mouse assessed as tolerance at 10 mg/kg, po administered twice daily for 44 days; assay type: organism-based; details: in vivo, 1056 h, time 44 day; in short: as §1
IMR-90 = assay: Cytotoxicity against human IMR-90 cells assessed as cell growth inhibition upto 10 uM measured after 48 hrs by […] reagent based assay; assay type: functional; in short: as §3
[17] = target: Phosphodiesterase 6 (Homo sapiens) (UniProt Q13956+P18545+P35913+O43924+P16499+P51160); assay: Inhibition of PDE6 (unknown origin) by 3H-cAMP scintillation proximity assay; assay type: protein assay
[18] = target: Ribonuclease SLFN12 (Homo sapiens) (UniProt Q8IYM2); assay: Stabilization of PDE3A/V5-epitope tagged SLFN12 interaction in human HeLa cells at 10 uM incubated for 8 hrs by immunoblotting analysis; assay type: cell-based
In short: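 HeLa cells transfected with a plasmid expressing V5-tagged SLFN12, then exposed to 10 µM compound for 8 h. Lysates immunoprecipitated with anti-PDE3A antibody for endogenous PDE3A. Co-precipitated SLFN12-V5 detected by immunoblot with anti-V5 antibody.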

[19] = Permeability across apical to basolateral side in human Caco-2 cells; assay type: ADME, cell-based; details: read-out: permeability; in short: as §5
[20] = target: cGMP-dependent 3',5'-cyclic phosphodiesterase (Homo sapiens) (UniProt O00408); assay: Inhibition of PDE2A (unknown origin) by 3H-cAMP scintillation proximity assay
[21] = target: 3',5'-cyclic-AMP phosphodiesterase 7B (Homo sapiens) (UniProt Q9NP56); assay: Inhibition of PDE7B (unknown origin) by 3H-cAMP scintillation proximity assay
SK-MEL3 [22] = assay: Antitumor activity against human SK-MEL3 cells xenografted in NMRI nude mouse assessed as tumor growth inhibition at 10 mg/kg, po administered twice daily for 44 days; assay type: functional, organism-based; details: time 44.0 day; in short: as §2
SK-MEL3 [23] = assay: Antitumor activity against human SK-MEL3 cells xenografted in NMRI nude mouse assessed as tumor growth inhibition at 50 mg/kg, po administered once daily for 44 days; assay type: functional, organism-based; details: time 44.0 day; in short: as §2
SK-MEL3 [24] = assay: Antitumor activity against human SK-MEL3 cells xenografted in NMRI nude mouse assessed as tumor growth inhibition by measuring tumor to control ratio at 50 mg/kg, po administered once daily for 44 days; assay type: functional; details: time 44 day; in short: as §2
[25] = target: Voltage-gated inwardly rectifying potassium channel KCNH2 (Homo sapiens, UniProt Q12809); assay: Binding affinity to hERG (unknown origin); assay type: toxicity
[26] = Inhibition of PDE in human HeLa cells; assay type: cell-based

Sequence of Cytochrome P450 2C9 (P11712 whole entry): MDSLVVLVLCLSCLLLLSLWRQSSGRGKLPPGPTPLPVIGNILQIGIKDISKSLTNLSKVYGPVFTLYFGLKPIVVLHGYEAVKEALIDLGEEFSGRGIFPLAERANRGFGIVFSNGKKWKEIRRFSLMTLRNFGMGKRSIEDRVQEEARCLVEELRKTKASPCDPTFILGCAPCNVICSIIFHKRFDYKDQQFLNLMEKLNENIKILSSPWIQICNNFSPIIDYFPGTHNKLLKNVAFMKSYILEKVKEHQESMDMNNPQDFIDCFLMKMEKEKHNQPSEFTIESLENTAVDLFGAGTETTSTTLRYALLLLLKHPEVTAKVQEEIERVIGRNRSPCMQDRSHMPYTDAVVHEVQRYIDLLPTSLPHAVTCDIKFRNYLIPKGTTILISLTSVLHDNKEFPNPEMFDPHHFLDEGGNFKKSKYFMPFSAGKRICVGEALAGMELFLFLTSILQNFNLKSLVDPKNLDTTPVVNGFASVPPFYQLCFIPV
Sequence of High affinity cGMP-specific 3',5'-cyclic phosphodiesterase 9A (Homo sapiens) (O76083 whole entry): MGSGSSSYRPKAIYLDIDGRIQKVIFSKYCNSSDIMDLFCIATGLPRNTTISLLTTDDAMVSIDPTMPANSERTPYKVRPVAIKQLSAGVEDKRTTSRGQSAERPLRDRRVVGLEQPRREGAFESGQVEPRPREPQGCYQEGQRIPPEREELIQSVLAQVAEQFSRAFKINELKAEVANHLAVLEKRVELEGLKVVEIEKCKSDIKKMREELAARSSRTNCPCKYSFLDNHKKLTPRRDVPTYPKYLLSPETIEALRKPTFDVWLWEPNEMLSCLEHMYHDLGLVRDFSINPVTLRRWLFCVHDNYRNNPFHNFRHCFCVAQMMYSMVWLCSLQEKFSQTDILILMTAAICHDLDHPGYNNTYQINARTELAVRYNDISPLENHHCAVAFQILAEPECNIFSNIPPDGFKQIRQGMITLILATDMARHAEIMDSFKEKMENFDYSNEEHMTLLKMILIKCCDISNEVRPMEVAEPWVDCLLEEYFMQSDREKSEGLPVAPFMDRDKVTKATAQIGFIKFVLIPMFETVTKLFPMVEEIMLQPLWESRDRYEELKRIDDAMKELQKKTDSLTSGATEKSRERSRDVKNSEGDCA
Sequence of Voltage-gated inwardly rectifying potassium channel KCNH2 (Q12809 whole entry): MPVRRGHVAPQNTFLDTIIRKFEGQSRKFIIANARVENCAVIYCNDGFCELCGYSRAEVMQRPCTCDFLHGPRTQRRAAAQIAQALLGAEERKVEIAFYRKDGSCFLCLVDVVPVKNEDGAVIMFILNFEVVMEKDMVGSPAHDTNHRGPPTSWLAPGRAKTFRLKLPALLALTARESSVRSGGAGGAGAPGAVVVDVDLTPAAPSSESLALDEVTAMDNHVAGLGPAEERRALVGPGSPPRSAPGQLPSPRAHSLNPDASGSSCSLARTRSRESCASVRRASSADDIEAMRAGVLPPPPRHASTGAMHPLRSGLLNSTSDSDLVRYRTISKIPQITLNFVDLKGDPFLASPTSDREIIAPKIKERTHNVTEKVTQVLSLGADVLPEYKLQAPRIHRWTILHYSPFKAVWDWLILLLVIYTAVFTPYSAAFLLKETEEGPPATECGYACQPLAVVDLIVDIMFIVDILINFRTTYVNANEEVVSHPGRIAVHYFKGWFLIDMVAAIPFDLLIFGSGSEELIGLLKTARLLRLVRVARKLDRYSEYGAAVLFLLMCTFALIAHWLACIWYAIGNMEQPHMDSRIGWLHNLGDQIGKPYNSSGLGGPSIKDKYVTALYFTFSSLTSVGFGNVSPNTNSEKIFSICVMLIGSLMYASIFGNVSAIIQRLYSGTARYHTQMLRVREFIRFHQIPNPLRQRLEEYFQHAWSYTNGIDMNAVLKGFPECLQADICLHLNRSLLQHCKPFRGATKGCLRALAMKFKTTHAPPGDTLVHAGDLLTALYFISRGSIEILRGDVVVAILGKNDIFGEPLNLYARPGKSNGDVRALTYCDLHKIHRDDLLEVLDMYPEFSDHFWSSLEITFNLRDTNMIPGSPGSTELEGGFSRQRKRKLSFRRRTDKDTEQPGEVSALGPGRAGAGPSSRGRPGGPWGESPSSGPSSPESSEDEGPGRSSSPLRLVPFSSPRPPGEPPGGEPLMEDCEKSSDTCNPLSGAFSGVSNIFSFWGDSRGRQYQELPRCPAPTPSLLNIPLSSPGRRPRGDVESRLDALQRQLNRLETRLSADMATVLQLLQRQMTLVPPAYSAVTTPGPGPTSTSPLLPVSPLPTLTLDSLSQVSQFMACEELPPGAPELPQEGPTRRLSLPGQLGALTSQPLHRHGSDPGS
Sequence of Ribonuclease SLFN12 (Homo sapiens) (Q8IYM2 whole entry): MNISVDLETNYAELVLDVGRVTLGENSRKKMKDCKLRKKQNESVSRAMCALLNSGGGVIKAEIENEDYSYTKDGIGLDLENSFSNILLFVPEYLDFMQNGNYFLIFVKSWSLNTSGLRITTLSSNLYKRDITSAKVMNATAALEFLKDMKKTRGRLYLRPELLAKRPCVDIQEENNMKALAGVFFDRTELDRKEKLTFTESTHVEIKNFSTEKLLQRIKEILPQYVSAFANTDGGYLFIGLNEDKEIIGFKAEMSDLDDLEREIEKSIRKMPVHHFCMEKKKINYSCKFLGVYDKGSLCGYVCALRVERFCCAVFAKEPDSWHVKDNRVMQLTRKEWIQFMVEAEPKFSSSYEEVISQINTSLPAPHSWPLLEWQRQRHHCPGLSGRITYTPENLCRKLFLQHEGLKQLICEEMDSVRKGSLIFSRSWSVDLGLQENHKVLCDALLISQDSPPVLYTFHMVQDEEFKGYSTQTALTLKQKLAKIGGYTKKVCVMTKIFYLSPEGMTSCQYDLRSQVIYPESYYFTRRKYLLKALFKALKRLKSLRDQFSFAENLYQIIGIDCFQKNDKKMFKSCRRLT
Sequence of Cytochrome P450 3A4 (P08684 whole entry): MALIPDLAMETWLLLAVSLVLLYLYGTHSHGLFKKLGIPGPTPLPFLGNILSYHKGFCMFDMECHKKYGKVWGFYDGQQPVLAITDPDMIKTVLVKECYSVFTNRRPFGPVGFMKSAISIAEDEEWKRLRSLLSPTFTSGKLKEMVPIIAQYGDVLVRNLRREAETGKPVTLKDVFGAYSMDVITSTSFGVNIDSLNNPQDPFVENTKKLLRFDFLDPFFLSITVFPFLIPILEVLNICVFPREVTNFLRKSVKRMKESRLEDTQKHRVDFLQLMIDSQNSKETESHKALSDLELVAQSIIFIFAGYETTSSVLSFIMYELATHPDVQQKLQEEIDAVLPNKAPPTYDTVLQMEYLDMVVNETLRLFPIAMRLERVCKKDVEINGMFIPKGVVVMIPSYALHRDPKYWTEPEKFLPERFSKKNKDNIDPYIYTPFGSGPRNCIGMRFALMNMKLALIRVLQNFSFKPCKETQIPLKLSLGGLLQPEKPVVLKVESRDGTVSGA
Sequence of Cytochrome P450 1A2 (P05177 whole entry): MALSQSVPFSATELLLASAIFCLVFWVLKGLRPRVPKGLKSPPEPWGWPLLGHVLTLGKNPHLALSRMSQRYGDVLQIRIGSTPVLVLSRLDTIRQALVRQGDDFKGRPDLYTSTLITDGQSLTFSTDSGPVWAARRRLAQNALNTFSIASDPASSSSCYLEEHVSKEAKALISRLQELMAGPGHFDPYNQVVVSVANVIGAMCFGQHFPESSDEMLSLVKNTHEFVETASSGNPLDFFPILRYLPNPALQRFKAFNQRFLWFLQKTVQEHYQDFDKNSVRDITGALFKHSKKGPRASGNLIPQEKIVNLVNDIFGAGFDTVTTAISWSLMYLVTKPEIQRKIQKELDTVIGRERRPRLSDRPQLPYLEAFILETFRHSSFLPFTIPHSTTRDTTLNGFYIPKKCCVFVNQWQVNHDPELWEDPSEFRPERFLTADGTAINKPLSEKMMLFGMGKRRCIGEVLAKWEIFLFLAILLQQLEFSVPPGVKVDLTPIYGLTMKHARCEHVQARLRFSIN
Sequence of Cytochrome P450 2D6 (P10635 whole entry): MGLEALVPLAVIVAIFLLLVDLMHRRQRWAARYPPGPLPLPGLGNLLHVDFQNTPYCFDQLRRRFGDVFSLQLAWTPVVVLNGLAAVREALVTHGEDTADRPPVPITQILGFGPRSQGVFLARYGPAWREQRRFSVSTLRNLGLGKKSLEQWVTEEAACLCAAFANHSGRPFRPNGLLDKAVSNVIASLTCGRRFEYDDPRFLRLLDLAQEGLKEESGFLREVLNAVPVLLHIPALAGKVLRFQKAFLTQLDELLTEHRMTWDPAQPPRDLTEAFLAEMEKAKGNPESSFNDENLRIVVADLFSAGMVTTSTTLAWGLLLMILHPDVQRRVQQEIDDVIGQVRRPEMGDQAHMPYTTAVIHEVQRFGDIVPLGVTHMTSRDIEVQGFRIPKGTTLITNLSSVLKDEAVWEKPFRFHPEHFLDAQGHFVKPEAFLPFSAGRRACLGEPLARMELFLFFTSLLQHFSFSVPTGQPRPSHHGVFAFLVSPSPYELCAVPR
Sequence of 3',5'-cyclic-AMP phosphodiesterase 7B (Homo sapiens) (Q9NP56 whole entry): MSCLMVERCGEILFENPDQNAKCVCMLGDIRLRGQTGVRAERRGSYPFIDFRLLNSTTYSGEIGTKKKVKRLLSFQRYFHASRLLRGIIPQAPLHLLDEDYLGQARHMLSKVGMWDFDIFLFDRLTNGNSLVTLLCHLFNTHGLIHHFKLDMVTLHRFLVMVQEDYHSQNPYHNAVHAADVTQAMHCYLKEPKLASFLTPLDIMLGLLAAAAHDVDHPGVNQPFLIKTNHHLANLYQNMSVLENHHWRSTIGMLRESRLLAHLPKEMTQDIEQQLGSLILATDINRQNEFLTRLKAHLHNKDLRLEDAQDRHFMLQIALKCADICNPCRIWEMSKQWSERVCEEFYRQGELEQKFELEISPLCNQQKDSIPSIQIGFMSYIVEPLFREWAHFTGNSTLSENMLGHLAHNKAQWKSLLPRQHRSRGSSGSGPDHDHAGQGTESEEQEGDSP

Structure (SMILES): C[C@@H]1CC(=O)NN=C1c1ccc(N2CCOCC2)c(F)c1
- inhibition [1]: inactive
- Ratio IC50/EC50 [2]: 2.4
- Activity [3]: Non-Toxic
- Activity [4]: Non-Toxic
- inhibition [5]: inactive
- T/C (SK-MEL3 [6]): 0.16
- TGI (SK-MEL3 [7]): Active
- solubility [8]: 1000 µM (≈ 291 µg/mL)
- Activity (HCT-116): inactive
- Ratio IC50/EC50 [9]: 2.4
- inhibition [10]: inactive
- inhibition (INH) (Cytochrome P450 1A2): Not Active
- inhibition [11]: inactive
- EC50 (HeLa): 1.6 nM
- Activity (A549): inactive
- inhibition (Homo sapiens): inactive
- efflux ratio [12]: 0.71
- inhibition (INH) (Cytochrome P450 2D6): Not Active
- inhibition (INH) (Cytochrome P450 2C8): Not Active
- inhibition (INH) (Cytochrome P450 2C9): Not Active
- Papp B→A [13]: 19.8 ×10⁻⁶ cm/s
- EC50 (SK-MEL3 [14]): 1.3 nM
- inhibition (INH) (Cytochrome P450 3A4): Not Active
- IC50 [15]: 10 nM
- Activity [16]: Non-Toxic
- Activity (IMR-90): inactive
- inhibition [17]: inactive
- Activity [18]: Active
- Papp A→B [19]: 27.9 ×10⁻⁶ cm/s
- inhibition [20]: inactive
- inhibition [21]: inactive
- TGI (SK-MEL3 [22]): Active
- TGI (SK-MEL3 [23]): Active
- T/C (SK-MEL3 [24]): 0.09
- Activity [25]: Not Active

Structure (SMILES): COc1cc2c(cc1OC)-c1c/c(=N\c3c(C)cc(C)cc3C)n(C)c(=O)n1CC2 [TREQUINSIN HYDROCHLORIDE]
- Activity (HCT-116): inactive
- IC50 [26]: 0.25 nM
- Activity (IMR-90): inactive
